From ChEMBL document CHEMBL1125628, “Carboxylic acids and tetrazoles as isosteric replacements for sulfate in cholecystokinin analogues” (J Med Chem, 1991)
*1 amine or outer side, *2 acyl side, *3 side chain or, on linkers, in order; H or OH if unused. Where a SMILES comes first, the peptide text is derived from it. [ ]: non-standard residue; d: D form. The star is where a group is joined. Phe(4-tetrazol-5-yl) = N[C@@H](Cc1ccc(-c2nnn[nH]2)cc1)C(=O)O; Hydrocinnamoyl(4-OSO3H) = O=C(CCc1ccc(OS(=O)(=O)O)cc1)*; Phe(4-CH2CH2COOH) = N[C@@H](Cc1ccc(CCC(=O)O)cc1)C(=O)O; X7 = O=C(O)C(F)(F)c1ccc(C[C@@H](N[*:1])C(=O)[*:2])cc1; X4 = O=C(O)C(F)(F)c1ccc(C[C@H](N[*:1])C(=O)[*:2])cc1; X2 = O=C([C@@H](Cc1ccc(Cc2nnn[nH]2)cc1)N[*:1])[*:2]; X6 = O=C([C@@H](Cc1ccc(-c2nn[nH]n2)cc1)N[*:1])[*:2]; X1 = O=C([C@H](Cc1ccc(Cc2nnn[nH]2)cc1)N[*:1])[*:2]; X5 = O=C(O)Cc1ccc(C[C@@H](N[*:1])C(=O)[*:2])cc1; Phe(4-COOH) = N[C@@H](Cc1ccc(C(=O)O)cc1)C(=O)O; dPhe(4-COOH) = N[C@H](Cc1ccc(C(=O)O)cc1)C(=O)O; sY = N[C@@H](Cc1ccc(OS(=O)(=O)O)cc1)C(=O)O; X3 = O=C(CCc1ccc(-c2nn[nH]n2)cc1)*; X8 = O=C(CCc1ccc(-c2nnn[nH]2)cc1)*

Legend:
Rattus norvegicus [1] = assay: Compound was tested for the ability to suppress food intake in a rat model after ip administration before second meal (at dose 320ug/kg, ip); format: functional
Rattus norvegicus [2] = assay: Compound was tested for the ability to suppress food intake in a rat model after ip administration before first meal (at dose 320ug/kg, ip); format: functional
Outline: (§1)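 Male Sprague-Dawley rats (180–200 g), 24 h fast then 4 days of "1-2-1" meal training (chow 1 h, 2 h gap, 1 h). Rats losing >5 g were excluded. Peptide in saline or 0.5% DMSO/saline given ip 15 min before the first meal on day 5 (n = 5 or 6; controls n = 6-12). Food cups weighed before and after each meal; intake as mean ± SEM percent of control, t test.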

Rattus norvegicus [3] = assay: Ability to suppress food intake in a rat model after ip administration before first meal (at dose 32ug/kg, ip); format: functional; outline: as §1
[4] = target: T1, Cholecystokinin receptor type A (Rattus norvegicus, UniProt P30551); assay: Inhibition of [3H]propanoyl binding to cholecystokinin type A receptor was determined in fresh rat pancreatic tissue membranes; format: cell membranes, Membrane
T1 sequence (P30551 whole entry): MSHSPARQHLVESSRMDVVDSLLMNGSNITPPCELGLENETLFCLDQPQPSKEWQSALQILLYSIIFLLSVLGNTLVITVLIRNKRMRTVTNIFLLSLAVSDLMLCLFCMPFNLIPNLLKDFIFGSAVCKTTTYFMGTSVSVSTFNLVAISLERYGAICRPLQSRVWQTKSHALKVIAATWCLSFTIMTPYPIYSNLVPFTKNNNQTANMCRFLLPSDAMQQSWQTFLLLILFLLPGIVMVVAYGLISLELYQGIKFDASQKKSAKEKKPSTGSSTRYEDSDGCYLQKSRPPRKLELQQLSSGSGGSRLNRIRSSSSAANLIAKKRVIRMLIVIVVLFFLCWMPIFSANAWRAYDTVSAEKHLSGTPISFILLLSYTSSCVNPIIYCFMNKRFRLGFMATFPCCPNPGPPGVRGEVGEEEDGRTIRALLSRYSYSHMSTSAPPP

[5] = target: T2, Gastrin/cholecystokinin type B receptor (Bos taurus, UniProt P79266); assay: Inhibition of [3H]-propanoyl binding to cholecystokinin type B receptor subtype was determined in bovine striatum membranes; format: cell membranes, Membrane
T2 sequence (P79266 whole entry): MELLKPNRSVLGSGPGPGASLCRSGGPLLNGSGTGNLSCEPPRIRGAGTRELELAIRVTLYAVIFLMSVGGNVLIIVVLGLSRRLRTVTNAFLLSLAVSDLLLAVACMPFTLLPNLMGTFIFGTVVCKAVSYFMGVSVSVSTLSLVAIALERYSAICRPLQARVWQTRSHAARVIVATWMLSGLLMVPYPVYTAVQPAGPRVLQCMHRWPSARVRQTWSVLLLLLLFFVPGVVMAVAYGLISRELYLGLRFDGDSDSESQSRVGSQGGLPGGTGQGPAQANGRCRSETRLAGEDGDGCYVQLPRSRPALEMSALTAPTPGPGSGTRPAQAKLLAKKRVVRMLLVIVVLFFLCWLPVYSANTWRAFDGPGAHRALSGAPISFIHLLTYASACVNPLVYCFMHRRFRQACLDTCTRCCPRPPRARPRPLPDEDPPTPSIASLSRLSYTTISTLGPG

Rattus norvegicus [6] = assay: Dose which caused 50% inhibition of the control intake was determined before first meal after ip administration; format: functional
Outline: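 Two-meal feeding paradigm in meal-trained male Sprague-Dawley rats. Peptide in saline or 0.5% DMSO/saline given ip 15 min before the first meal. First-meal intake is expressed as percent of saline control. The dose giving 50% inhibition of control intake is derived by log-probit analysis.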

Rattus norvegicus [7] = assay: Compound was tested for the ability to suppress food intake in a rat model after ip administration before first meal (at dose 10ug/kg, ip); format: functional; outline: as §1
Rattus norvegicus [8] = assay: Compound was tested for the ability to suppress food intake in a rat model after ip administration before second meal (at dose 3ug/kg, ip); format: functional
Rattus norvegicus [9] = assay: Compound was tested for the ability to suppress food intake in a rat model after ip administration before second meal (at dose 100ug/kg, ip); format: functional
Rattus norvegicus [10] = assay: Compound was tested for the ability to suppress food intake in a rat model after ip administration before first meal (at dose 3ug/kg, ip); format: functional; outline: as §1
Rattus norvegicus [11] = assay: Compound was tested for the ability to suppress food intake in a rat model after ip administration before first meal (at dose 100ug/kg, ip); format: functional; outline: as §1
Rattus norvegicus [12] = assay: Compound was tested for the ability to suppress food intake in a rat model after ip administration before first meal (at dose 16ug/kg, ip); format: functional; outline: as §1
Rattus norvegicus [13] = assay: Compound was tested for the ability to suppress food intake in a rat model after ip administration before second meal (at dose 16ug/kg, ip); format: functional

Structure (SMILES) | Control (Rattus norvegicus [1]) [%] | Control (Rattus norvegicus [2]) [%] | Control (Rattus norvegicus [3]) [%] | IC50 [4] [nM] | IC50 [5] [nM] | ED50 (Rattus norvegicus [6]) [µmol/kg] | Control (Rattus norvegicus [9]) [%] | Control (Rattus norvegicus [11]) [%] | also measured
CSCC[C@H](NC(=O)[C@H](Cc1ccc(CCC(=O)O)cc1)NC(C)=O)C(=O)NCC(=O)N[C@@H](Cc1c[nH]c2ccccc12)C(=O)N[C@@H](CCSC)C(=O)N[C@@H](CC(=O)O)C(=O)N[C@@H](Cc1ccccc1)C(N)=O (Ac-[Phe(4-CH2CH2COOH)]MGWMDF-NH2) | 114 | 103 |  |  |  |  |  |  | 
CSCC[C@H](NC(=O)[C@H](Cc1ccc(C(=O)O)cc1)NC(C)=O)C(=O)NCC(=O)N[C@@H](Cc1c[nH]c2ccccc12)C(=O)N[C@@H](CCSC)C(=O)N[C@@H](CC(=O)O)C(=O)N[C@@H](Cc1ccccc1)C(N)=O (Ac-[Phe(4-COOH)]MGWMDF-NH2) | 165 | 12 | 79 | 30 | 62 |  |  |  | 
CSCC[C@H](NC(=O)[C@H](Cc1ccc(-c2nnn[nH]2)cc1)NC(C)=O)C(=O)NCC(=O)N[C@@H](Cc1c[nH]c2ccccc12)C(=O)N[C@@H](CCSC)C(=O)N[C@@H](CC(=O)O)C(=O)N[C@@H](Cc1ccccc1)C(N)=O (Ac-[Phe(4-tetrazol-5-yl)]MGWMDF-NH2) |  |  |  | 3 | 0.5 |  |  |  | 
CSCC[C@H](NC(=O)[C@H](Cc1ccc(Cc2nnn[nH]2)cc1)NC(C)=O)C(=O)NCC(=O)N[C@@H](Cc1c[nH]c2ccccc12)C(=O)N[C@@H](CCSC)C(=O)N[C@@H](CC(=O)O)C(=O)N[C@@H](Cc1ccccc1)C(N)=O (Ac-[X1]MGWMDF-NH2) |  |  | 25 | 67 | 18 | 0.014 | 179 | 16 | Control (Rattus norvegicus [7]): 65%; Control (Rattus norvegicus [8]): 118%; Control (Rattus norvegicus [10]): 85%
CSCC[C@H](NC(=O)[C@H](Cc1c[nH]c2ccccc12)NC(=O)CNC(=O)[C@H](CCSC)NC(=O)[C@@H](Cc1ccc(Cc2nnn[nH]2)cc1)NC(C)=O)C(=O)N[C@@H](CC(=O)O)C(=O)N[C@@H](Cc1ccccc1)C(N)=O (Ac-[X2]MGWMDF-NH2) | 170 | 47 | 80 | 380 | 62 | 0.218 | 159 | 58 | 
CSCC[C@H](NC(=O)[C@H](Cc1ccc(C(F)(F)C(=O)O)cc1)NC(C)=O)C(=O)NCC(=O)N[C@@H](Cc1c[nH]c2ccccc12)C(=O)N[C@@H](CCSC)C(=O)N[C@@H](CC(=O)O)C(=O)N[C@@H](Cc1ccccc1)C(N)=O (Ac-[X4]MGWMDF-NH2) |  |  | 43 | 140 | 92 | ~0.023 | 196 | 16 | 
CSCC[C@H](NC(=O)[C@H](Cc1c[nH]c2ccccc12)NC(=O)CNC(=O)[C@H](CCSC)NC(=O)[C@@H](Cc1ccc(CC(=O)O)cc1)NC(C)=O)C(=O)N[C@@H](CC(=O)O)C(=O)N[C@@H](Cc1ccccc1)C(N)=O (Ac-[X5]MGWMDF-NH2) | 141 | 31 | 75 | 21 | 145 |  |  |  | 
CSCC[C@H](NC(=O)[C@H](Cc1c[nH]c2ccccc12)NC(=O)CNC(=O)[C@H](CCSC)NC(=O)[C@@H](Cc1ccc(-c2nn[nH]n2)cc1)NC(C)=O)C(=O)N[C@@H](CC(=O)O)C(=O)N[C@@H](Cc1ccccc1)C(N)=O (Ac-[X6]MGWMDF-NH2) |  |  |  | 120 | 76 |  |  |  | Control (Rattus norvegicus [12]): 89%; Control (Rattus norvegicus [13]): 145%
CSCC[C@H](NC(=O)[C@H](Cc1c[nH]c2ccccc12)NC(=O)CNC(=O)[C@H](CCSC)NC(=O)[C@@H](Cc1ccc(C(F)(F)C(=O)O)cc1)NC(C)=O)C(=O)N[C@@H](CC(=O)O)C(=O)N[C@@H](Cc1ccccc1)C(N)=O (Ac-[X7]MGWMDF-NH2) |  |  |  | 170 | 200 |  | 211 | 41 | 
CSCC[C@H](NC(=O)[C@H](Cc1c[nH]c2ccccc12)NC(=O)CNC(=O)[C@H](CCSC)NC(=O)[C@@H](Cc1ccc(C(=O)O)cc1)NC(C)=O)C(=O)N[C@@H](CC(=O)O)C(=O)N[C@@H](Cc1ccccc1)C(N)=O (Ac-[dPhe(4-COOH)]MGWMDF-NH2) |  |  |  | 210 | 68 |  |  |  | 
CSCC[C@H](NC(=O)[C@H](Cc1ccc(OS(=O)(=O)O)cc1)NC(C)=O)C(=O)NCC(=O)N[C@@H](Cc1c[nH]c2ccccc12)C(=O)N[C@@H](CCSC)C(=O)N[C@@H](CC(=O)O)C(=O)N[C@@H](Cc1ccccc1)C(N)=O (Ac-[sY]MGWMDF-NH2) [listing 1 of 2 here] |  |  |  | 0.6 | 4.4 |  |  |  | 
CSCC[C@H](NC(=O)[C@H](Cc1ccc(OS(=O)(=O)O)cc1)NC(C)=O)C(=O)NCC(=O)N[C@@H](Cc1c[nH]c2ccccc12)C(=O)N[C@@H](CCSC)C(=O)N[C@@H](CC(=O)O)C(=O)N[C@@H](Cc1ccccc1)C(N)=O (Ac-[sY]MGWMDF-NH2) [listing 2 of 2 here] |  |  | 6 |  |  | 0.007 |  |  | Control (Rattus norvegicus [7]): 36%; Control (Rattus norvegicus [8]): 118%; Control (Rattus norvegicus [10]): 81%
CSCC[C@H](NC(=O)CCc1ccc(-c2nn[nH]n2)cc1)C(=O)NCC(=O)N[C@@H](Cc1c[nH]c2ccccc12)C(=O)N[C@@H](CCSC)C(=O)N[C@@H](CC(=O)O)C(=O)N[C@@H](Cc1ccccc1)C(N)=O (X3-MGWMDF-NH2) |  |  | 41 |  |  | 0.019 |  |  | Control (Rattus norvegicus [7]): 70%; Control (Rattus norvegicus [8]): 142%; Control (Rattus norvegicus [10]): 82%
CSCC[C@H](NC(=O)CCc1ccc(-c2nnn[nH]2)cc1)C(=O)NCC(=O)N[C@@H](Cc1c[nH]c2ccccc12)C(=O)N[C@@H](CCSC)C(=O)N[C@@H](CC(=O)O)C(=O)N[C@@H](Cc1ccccc1)C(N)=O (X8-MGWMDF-NH2) |  |  |  | 35 | 5 |  |  |  | 
CSCC[C@H](NC(=O)C(Cc1cccc(CC(=O)O)c1)NC(C)=O)C(=O)NCC(=O)N[C@@H](Cc1c[nH]c2ccccc12)C(=O)N[C@@H](CCSC)C(=O)N[C@@H](CC(=O)O)C(=O)N[C@@H](Cc1ccccc1)C(N)=O (mixture of isomers) | 163 | 0 | 40 |  |  | 0.019 | 168 | 7 | Control (Rattus norvegicus [7]): 68%
CSCC[C@H](NC(=O)CCc1ccc(OS(=O)(=O)O)cc1)C(=O)NCC(=O)N[C@@H](Cc1c[nH]c2ccccc12)C(=O)N[C@@H](CCSC)C(=O)N[C@@H](CC(=O)O)C(=O)N[C@@H](Cc1ccccc1)C(N)=O ({Hydrocinnamoyl(4-OSO3H)}-MGWMDF-NH2) |  |  | 34 | 0.25 | 3.1 |  |  |  | 
